The source of these data is ChEMBL document CHEMBL3272176, “Nucleic acids. 16. Orally active derivatives of ara-cytidine” (1976).

Assay [1] deals with L1210. The experiment in a line: Antitumor activity against mouse L1210 cells allografted in mouse assessed as increase in life span at 100 umol/kg/day, po using 0.9% (W/V) aqueous NaCl vehicle for 5 days 24 hrs after tumor inoculation. Format: functional. The essentials: (§1)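 Mice were inoculated ip on day 0 with 1×10^6 L1210 cells each. Dosing started 24 h later, once daily for 5 days, in groups of eight. Survival was recorded to the nearest day. %ILS was calculated from median survival of treated vs control groups, with ≥25% counted as significant. For the plain-saline and HCl vehicles, compound was first wetted with a few drops of ethanol (<5% v/v).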

Assay [2] has as its system L1210. In words: Antitumor activity against mouse L1210 cells allografted in mouse assessed as increase in life span at 200 umol/kg/day, po using 0.9% (W/V) aqueous NaCl vehicle for 5 days 24 hrs after tumor inoculation. The assay is classed as functional. In outline: as §1
Assay [3] has as its system L1210. The experiment in a line: Antitumor activity against mouse L1210 cells allografted in mouse assessed as increase in life span at 400 umol/kg/day, po using 0.9% (W/V) aqueous NaCl vehicle for 5 days 24 hrs after tumor inoculation. Format: functional. The essentials:
as §1

In assay [4] the test system is L1210. The experiment in a line: Antitumor activity against mouse L1210 cells allografted in mouse assessed as increase in life span at 100 umol/kg/day, po using 0.9% (W/V) aqueous NaCl vehicle for 5 days 24 hrs after tumor inoculation in presence of THU 10 mg/kg/day on days 1 to 5. Format: functional. In outline:
as §1

The test system of assay [5] is L1210. In words: Antitumor activity against mouse L1210 cells allografted in mouse assessed as increase in life span at 200 umol/kg/day, po using 0.9% (W/V) aqueous NaCl vehicle for 5 days 24 hrs after tumor inoculation in presence of THU 10 mg/kg/day on days 1 to 5. The assay is classed as functional. The essentials: as §1
Assay [6] concerns L1210. The experiment in a line: Antitumor activity against mouse L1210 cells allografted in mouse assessed as increase in life span at 100 umol/kg/day, ip using 0.9% (W/V) aqueous NaCl vehicle for 5 days 24 hrs after tumor inoculation. Format: functional. In outline:
as §1

Assay [7] concerns L1210. In words: Antitumor activity against mouse L1210 cells allografted in mouse assessed as increase in life span at 200 umol/kg/day, ip using 0.9% (W/V) aqueous NaCl vehicle for 5 days 24 hrs after tumor inoculation. The assay is classed as functional. In outline:
as §1

Assay [8] concerns L1210. The experiment in a line: Antitumor activity against mouse L1210 cells allografted in mouse assessed as increase in life span at 400 umol/kg/day, ip using 0.9% (W/V) aqueous NaCl vehicle for 5 days 24 hrs after tumor inoculation. Format: functional. The essentials:
as §1

Assay [9] concerns Rattus norvegicus. In words: Immunosuppression activity in rat assessed as reduction of adjuvant-induced acute inflammation administered po twice daily on days 0 to 14.
The subject of assay [10] is Rattus norvegicus. The experiment in a line: Immunosuppression activity in rat assessed as reduction of adjuvant-induced polyarthritis administered po twice daily on days 0 to 14 measured on day 21.
Assay [11] concerns Rattus norvegicus. The experiment in a line: Immunosuppression activity in rat assessed as reduction of adjuvant-induced polyarthritis administered po twice daily for days 0 to 14 measured on day 15.
The test system of assay [12] is L1210. The experiment in a line: Antitumor activity against mouse L1210 cells allografted in mouse assessed as increase in life span at 400 umol/kg/day, po using 0.9% (W/V) aqueous NaCl vehicle for 5 days 24 hrs after tumor inoculation in presence of THU 10 mg/kg/day on days 1 to 5.
Assay [13] has as its system L1210. In words: Antitumor activity against mouse L1210 cells allografted in mouse assessed as increase in life span at 100 umol/kg/day, po using 0.01 N HCl vehicle for 5 days 24 hrs after tumor inoculation. The assay is classed as functional. The essentials:
as §1

Assay [14] deals with L1210. In words: Antitumor activity against mouse L1210 cells allografted in mouse assessed as increase in life span at 200 umol/kg/day, po using 0.01 N HCl vehicle for 5 days 24 hrs after tumor inoculation. The assay is classed as functional. In outline: as §1
Assay [15] relates to L1210. The experiment in a line: Antitumor activity against mouse L1210 cells allografted in mouse assessed as increase in life span at 400 umol/kg/day, po using 0.01 N HCl vehicle for 5 days 24 hrs after tumor inoculation. Format: functional. In outline:
as §1

The test system of assay [16] is Rattus norvegicus. The experiment in a line: Immunosuppression in experimental allergic encephalomyelitis rat model administered po for days 1 to 13 measured on day 17.
Assay [17] has as its system Rattus norvegicus. In words: Immunosuppression activity in experimental allergic encephalomyelitis rat model administered po for days 1 to 13 measured on day 14.
The test system of assay [18] is L1210. The experiment in a line: Antitumor activity against mouse L1210 cells allografted in mouse assessed as increase in life span at 100 umol/kg/day, po using saline vehicle for 5 days 24 hrs after tumor inoculation. The assay is classed as functional. The essentials:
as §1

Assay [19] concerns L1210. In words: Antitumor activity against mouse L1210 cells allografted in mouse assessed as increase in life span at 200 umol/kg/day, po using saline vehicle for 5 days 24 hrs after tumor inoculation. The assay is classed as functional. In outline:
as §1

Assay [20] has as its system L1210. In words: Antitumor activity against mouse L1210 cells allografted in mouse assessed as increase in life span at 400 umol/kg/day, po using saline vehicle for 5 days 24 hrs after tumor inoculation. Format: functional. The essentials: as §1
Assay [21] has as its system L1210. The experiment in a line: Antitumor activity against mouse L1210 cells allografted in mouse assessed as increase in life span at 100 umol/kg/day, po using 0.1 N HCl vehicle for 5 days 24 hrs after tumor inoculation. The assay is classed as functional. In outline:
as §1

The test system of assay [22] is L1210. In words: Antitumor activity against mouse L1210 cells allografted in mouse assessed as increase in life span at 200 umol/kg/day, po using 0.1 N HCl vehicle for 5 days 24 hrs after tumor inoculation. The assay is classed as functional. In outline:
as §1

Assay [23] has as its system L1210. In words: Antitumor activity against mouse L1210 cells allografted in mouse assessed as increase in life span at 400 umol/kg/day, po using 0.1 N HCl vehicle for 5 days 24 hrs after tumor inoculation. The assay is classed as functional. The essentials: as §1

What is called ILS is how much longer treated animals lived than controls. In the case of `Nc1ccn([C@@H]2O[C@H](CO)[C@@H](O)[C@@H]2O)c(=O)n1` [CYTARABINE], the increase in lifespan (ILS) at 100 µmol/kg in the assay with L1210 [1] was determined as 15%; in the assay with L1210 [6] it was 69%. The increase in lifespan (ILS) at 200 µmol/kg in the assay on L1210 [2] was 38%; in the assay on L1210 [7], 100%. Besides, the values for the ILS at 400 µmol/kg with L1210 [3] and in the assay with L1210 [8] were 62% and 131%, respectively. Moreover, the ILS in the assay on L1210 [4] is listed as 62%; with L1210 [5], 92%; in the assay on L1210 [12] it was 138%. Moreover, the “inhibition (INH)” value is given as -4% in the assay with Rattus norvegicus [9], 7% in the assay with Rattus norvegicus [10] and 20% in the assay with Rattus norvegicus [11].
In the case of `CCCCCCCCCCCCCCCC(=O)OC[C@H]1O[C@@H](n2ccc(N)nc2=O)[C@@H](O)[C@@H]1O.Cl`, the ILS at 100 µmol/kg in the assay on L1210 [13] came out at 46%. Besides, in the assay on L1210 [14], the increase in lifespan (ILS) at 200 µmol/kg was 69%. In addition, the ILS at 400 µmol/kg in the assay on L1210 [15] is 92%. For the same compound, the “inhibition (INH)” value in the assay with Rattus norvegicus [16] is on record as 13.2%; in the assay on Rattus norvegicus [17], 8.1%; with Rattus norvegicus [9], 13%; in the assay on Rattus norvegicus [10], 6%; with Rattus norvegicus [11], 11%.
Regarding `CCCCCCCCCCCCCCCC(=O)OC[C@H]1O[C@@H](n2ccc(NC(=O)[C@H](CCCNC(=N)N)NC(=O)CNC(=O)OC(C)(C)C)nc2=O)[C@@H](O)[C@@H]1O.Cl`, in the assay on L1210 [1], the increase in life span (ILS) at 100 µmol/kg is 30%. The increase in lifespan (ILS) at 200 µmol/kg in the assay on L1210 [2] stood at 44%. For the same compound, the ILS at 400 µmol/kg with L1210 [3] amounted to 110%. In addition, the “inhibition (INH)” value in the assay with Rattus norvegicus [16] is on record as 10.5%; with Rattus norvegicus [17], 35.1%; in the assay on Rattus norvegicus [9], 6%.
With `Cl.Nc1ccn([C@@H]2O[C@H](COC(=O)c3ccccc3)[C@@H](O)[C@@H]2O)c(=O)n1`, in the assay on L1210 [18], the increase in lifespan (ILS) at 100 µmol/kg was 15%. In addition, the ILS at 200 µmol/kg in the assay on L1210 [19] came out at 31%. Also, the ILS at 400 µmol/kg in the assay with L1210 [20] came out at 62%. The “inhibition (INH)” value in the assay with Rattus norvegicus [16] worked out at 0%; in the assay with Rattus norvegicus [17] it was 0%; in the assay with Rattus norvegicus [9] it was 15%; in the assay on Rattus norvegicus [10], 20%; in the assay with Rattus norvegicus [11], 47%.
`Cl.Nc1ccn([C@@H]2O[C@H](COC(=O)c3cccnc3)[C@@H](O)[C@@H]2O)c(=O)n1`: the ILS at 100 µmol/kg in the assay with L1210 [13] worked out at 31%. For the same compound, the increase in lifespan (ILS) at 200 µmol/kg in the assay with L1210 [14] came to 46%. Also, in the assay on L1210 [15], the ILS at 400 µmol/kg turned out to be 69%. For the same compound, the “inhibition (INH)” value in the assay with Rattus norvegicus [9] is 4%; in the assay on Rattus norvegicus [10], 0%; with Rattus norvegicus [11], 0%.
As for `CC(C)(C)OC(=O)NCC(=O)N[C@@H](CCCNC(=N)N)C(=O)Nc1ccn([C@@H]2O[C@H](COC(=O)c3ccccc3)[C@@H](O)[C@@H]2O)c(=O)n1.Cl`, the increase in life span (ILS) at 100 µmol/kg in the assay with L1210 [1] came to 14%. Further, the ILS at 200 µmol/kg with L1210 [2] was found to be 21%. In addition, in the assay with L1210 [3], the ILS at 400 µmol/kg was found to be 43%. The “inhibition (INH)” value is 5.3% in the assay with Rattus norvegicus [16]; 13.5% with Rattus norvegicus [17]; 9% in the assay on Rattus norvegicus [9]; 35% with Rattus norvegicus [10]; 52% in the assay on Rattus norvegicus [11].
For `Cl.Nc1ccn([C@@H]2O[C@H](COC(=O)C34CC5CC(CC(C5)C3)C4)[C@@H](O)[C@@H]2O)c(=O)n1`, in the assay with L1210 [21], the increase in life span (ILS) at 100 µmol/kg is 46%. Besides, the ILS at 200 µmol/kg in the assay with L1210 [22] was determined as 77%. In addition, the increase in lifespan (ILS) at 400 µmol/kg in the assay with L1210 [23] stood at 130%. Besides, the “inhibition (INH)” value stood at 7.9% with Rattus norvegicus [16]; 5.4% with Rattus norvegicus [17]; 4% with Rattus norvegicus [9]; 28% in the assay on Rattus norvegicus [10]; 31% in the assay with Rattus norvegicus [11].
Turning to `CC(C)(C)OC(=O)NCC(=O)N[C@@H](CCCNC(=N)N)C(=O)Nc1ccn([C@@H]2O[C@H](COC(=O)C34CC5CC(CC(C5)C3)C4)[C@@H](O)[C@@H]2O)c(=O)n1.Cl`, in the assay with L1210 [1], the increase in life span (ILS) at 100 µmol/kg came to 21%. The ILS at 200 µmol/kg with L1210 [2] stood at 43%. For the same compound, the increase in lifespan (ILS) at 400 µmol/kg in the assay on L1210 [3] turned out to be 93%. The “inhibition (INH)” value is 10.5% with Rattus norvegicus [16]; 5.4% in the assay with Rattus norvegicus [17]; 1% in the assay on Rattus norvegicus [9]; 18% in the assay on Rattus norvegicus [10]; 50% in the assay with Rattus norvegicus [11].
Consider `Cl.Nc1ccn([C@@H]2O[C@H](COC(=O)C3CC4CCN3CC4)[C@@H](O)[C@@H]2O)c(=O)n1` (stereo not given in full), for which the ILS at 100 µmol/kg with L1210 [18] came out at 8%. In addition, the ILS at 200 µmol/kg in the assay on L1210 [19] was found to be 0%. Besides, the increase in lifespan (ILS) at 400 µmol/kg in the assay with L1210 [20] was 15%. In addition, the “inhibition (INH)” value in the assay on Rattus norvegicus [9] is -2%; with Rattus norvegicus [10], 0%; with Rattus norvegicus [11], 5%.
